Measurements pooled from the literature.
Protocols differ between the studies behind these lines.
Target: Activated CDC42 kinase 1 (TNK2, Homo sapiens, UniProt Q07912)

SMILES	observed	method	tested at	remaining binding [%]
c1cncc(-c2cccc(Nc3nccc(NC4CCCCC4)n3)c2)c1	binding	competition with immobilised ligand	10 µM	43
CN([C@@H]1CCc2c(CC(=O)O)c3ccccc3n2C1)S(=O)(=O)c1ccc(F)cc1	cell-free assay	competition with immobilised ligand	1 µM	100
O=C(c1ccc(Nc2ncc(Cl)c(-c3ccc(Cl)s3)n2)cc1)N1CCC(N2CCCC2)CC1	binding	competition with immobilised ligand	1 µM	44
O=C(NCC1CCOCC1)c1n[nH]cc1NC(=O)c1c(F)cccc1F	binding	competition with immobilised ligand	1 µM	98
N[C@H]1CCN(c2nccc(-c3cnn4ncccc34)n2)C1	binding	–	1 µM	77
CCN(CC)CCNC(=O)c1c(C)[nH]c(/C=C2\C(=O)Nc3ccc(F)cc32)c1C	cell-free assay	competition with immobilised ligand	0.1 µM	93
CC1CCCN1c1nccc(-c2cnn3ncccc23)n1 (stereo not shown)	binding	–	1 µM	85
C=CC(=O)N1CCC(C(=O)NCC(=O)N2CCN(c3nc(-c4cnc(N)nc4C(F)F)nc(N4CCOCC4)n3)CC2)CC1	binding	competition with immobilised ligand	1 µM	100
C[C@@H]1CCN(c2nccc(-c3cnn4ncccc34)n2)C1	binding	–	1 µM	100
FC(F)(F)Oc1cccc(-c2cnc3ccc(-c4ccncc4)nn23)c1	binding	competition with immobilised ligand	5 µM	79
O=C(NCCCN1CCOCC1)c1ccc(Nc2nccc(-c3cc4ccccc4s3)n2)cc1	binding	competition with immobilised ligand	1 µM	63
CN(CCCC(F)(F)F)c1nccc(-c2cnn3ncccc23)n1	binding	–	1 µM	83
CNCc1ccccc1-c1csc([C@@H](C)Nc2nc(C)nc3cc(OC)c(OC)cc23)c1	cell-free assay	competition with immobilised ligand	1 µM	100
COc1ccnn2ncc(-c3ccnc(N(C)C)n3)c12	binding	–	1 µM	100
Cc1c(C(=O)O)cc(-c2ccc(C3CCNCC3)cc2)c2ccc(-c3ccc(C(F)(F)F)cc3)cc12	binding	competition with immobilised ligand	1 µM	100
CNC(=O)c1cc(Oc2ccc(NC(=O)Nc3ccc(Cl)c(C(F)(F)F)c3)cc2)ccn1	cell-free assay	competition with immobilised ligand	10 µM	89

SMILES	observed	method	tested at	remaining binding [%]
COc1cccc(CNC(=O)c2nc3scc(COCc4ccc(C(=O)O)cc4)c3c(=O)[nH]2)c1	cell-free assay	competition with immobilised ligand	1 µM	89.6
CNC(=O)[C@@H]1CC[C@@H](n2c(-c3ccc4cnccc4c3)nc3ccc(C(=O)NCc4cccc(C(N)=O)c4)cc32)C1	binding	competition with immobilised ligand	1 µM	100
O=C(NC[C@@H]1[C@H]2CN(C(=O)OCc3cc(C(F)(F)F)cc(C(F)(F)F)c3)C[C@@H]12)c1ccc2[nH]nnc2c1	cell-free assay	competition with immobilised ligand	1 µM	100
Cc1c(-c2ccccc2)oc2c(C(=O)OCCN3CCCCC3)cccc2c1=O	cell-free assay	competition with immobilised ligand	10 µM	94
CN(C)c1ncc(F)c(-c2cnn3ncccc23)n1	binding	–	1 µM	77
CS(=O)(=O)CCNCc1ccc(-c2ccc3ncnc(Nc4ccc(OCc5cccc(F)c5)c(Cl)c4)c3c2)o1	cell-free assay	competition with immobilised ligand	10 µM	93
CCS(=O)(=O)c1cc2cc(C[C@](O)(CC(C)(C)c3ccc(F)cc3C(N)=O)C(F)(F)F)[nH]c2cn1	cell-free assay	competition with immobilised ligand	1 µM	100
COc1cc2ncnc(Nc3ccc(F)c(Cl)c3)c2cc1OCCCN1CCOCC1	cell-free assay	competition with immobilised ligand	10 µM	77
Cn1nc(C(F)(F)F)cc1-c1cnc(N2CCc3cc(S(=O)(=O)Nc4c(F)cc(Cl)cc4F)cc(N4CCCC4=O)c32)nc1	cell-free assay	competition with immobilised ligand	1 µM	100
Cc1nc(Nc2ncc(C(=O)Nc3c(C)cccc3Cl)s2)cc(N2CCN(CCO)CC2)n1	cell-free assay	competition with immobilised ligand	0.1 µM	4
F[C@@H]1CCN(c2nccc(-c3cnn4ncccc34)n2)C1	binding	–	1 µM	79
CN1CC[C@H](c2c(O)cc(O)c3c(=O)cc(-c4ccccc4Cl)oc23)[C@H](O)C1	cell-free assay	competition with immobilised ligand	10 µM	74
O=C(c1ccc(Nc2ncc(Cl)c(-c3cc4ccccc4s3)n2)cc1)N1CCC(N2CCCC2)CC1	binding	competition with immobilised ligand	1 µM	54
O=C(NS(=O)(=O)c1ccc(NCC2CCOCC2)c([N+](=O)[O-])c1)c1ccc(N2CCN(Cc3ccc(C(F)(F)F)cc3-c3ccc(Cl)cc3)CC2)cc1Oc1cnc2[nH]ccc2c1	cell-free assay	competition with immobilised ligand	1 µM	100
CCN(CC)Cc1cc(Nc2ccnc3cc(Cl)ccc23)ccc1O	cell-free assay	competition with immobilised ligand	10 µM	100
